UCH37 inh – human UCH37 deubiquitinating enzyme inhibition | AID 588478 | Q9Y5K5 | purified proteasome/UCH37, Ub-AMC cleavage fluorescence | inhibition, % (test concentration not listed) | actives 0.33% (n = 330,000);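 active means mean inhibition over replicate wells above about 20%, limit read from the data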
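Material: Human UCH37 enzyme supplied as purified proteasome complex | Schedule: 30 min compound-proteasome preincubation then 25 min substrate reaction, room temperature | Detection: AMC fluorescence from Ub-AMC cleavage, excitation 355 nm, emission 460 nm | Benchmarks: Wells without proteasome as full block, compound-free enzyme plus substrate as uninhibited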
Apaf1 inhib – inhibitors of human Apaf-1 apoptosome. actives 0.71% (n = 330,000). O14727. reconstituted apoptosome caspase-3 activity, DEVD-Rh110 fluorescence. inhibition, % at 20 µM; active means inhibition of at least 40% at 20 µM
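Material: reconstituted apoptosome with Apaf-1, cytochrome c, caspase-9, procaspase-3, dATP; medium: pH 7.5 Hepes buffer with CHAPS, BSA, DTT; also added: cytochrome c and DEVD-Rh110 substrate; timing: 30 min plus 50 min, RT; signal: Rh110 fluorescence intensity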
MEKK3 PB1 HTS – modulators (inhibitors or enhancers) of MEK5 binding to human MEKK3 PB1 domain. Q99759. bead-based flow cytometry, Alexa488-MEK5 binding to MEKK3; actives lie on both sides; 0 = blocked by unlabeled MEK5, 100 = vehicle. binding response (% of control), % at 10 µM. actives 1.4% (n = 290,000). AID 1529;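 active means binding response more than 3 SD above or below the average of its plate-row segment, actives on both sides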;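 further: Alexa488 bead fluorescence after subtracting the streptavidin-only scavenger bead signal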
Target sequence (Q99759 whole entry, looked up, the tested form may be a part): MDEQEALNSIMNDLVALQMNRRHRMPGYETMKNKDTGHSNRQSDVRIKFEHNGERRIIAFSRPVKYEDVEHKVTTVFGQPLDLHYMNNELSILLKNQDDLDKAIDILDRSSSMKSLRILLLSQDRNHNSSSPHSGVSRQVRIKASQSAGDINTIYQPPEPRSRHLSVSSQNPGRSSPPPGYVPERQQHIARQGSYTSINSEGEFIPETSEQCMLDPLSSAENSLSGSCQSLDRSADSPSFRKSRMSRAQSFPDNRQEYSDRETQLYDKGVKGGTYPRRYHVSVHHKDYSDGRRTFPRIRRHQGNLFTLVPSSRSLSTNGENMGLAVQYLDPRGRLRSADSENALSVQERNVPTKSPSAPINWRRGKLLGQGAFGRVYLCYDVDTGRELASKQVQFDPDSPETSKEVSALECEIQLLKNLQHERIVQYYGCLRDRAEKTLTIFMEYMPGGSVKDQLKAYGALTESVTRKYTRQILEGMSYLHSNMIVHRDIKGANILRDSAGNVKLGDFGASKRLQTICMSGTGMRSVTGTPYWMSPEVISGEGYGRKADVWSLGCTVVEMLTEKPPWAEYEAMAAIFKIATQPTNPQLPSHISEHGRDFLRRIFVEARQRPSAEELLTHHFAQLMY
UBC13 inh – blocks human UBC13 polyubiquitin chain formation | actives 0.47% (n = 330,000) | TR-FRET | P61088 | AID 485273 | inhibition, % at 20 µM; in the data active means inhibition above about 45%, passing the limit was not always enough
MEKK2wt PB1 HTS – raises or lowers MEK5 binding to wildtype human MEKK2 PB1 domain | Q9Y2U5 | bead flow cytometry, Alexa488-MEK5 binding to MEKK2 WT; actives lie on both sides | binding response (% of control), % at 10 µM | actives 1.1% (n = 290,000) | AID 1531; in the data active means binding response below about 67% or above about 130%
MEKK2mut PB1 HTS – signal of MEK5 binding to mutant human MEKK2 PB1 domain; percent response, % at 10 µM; bead flow cytometry, Alexa488-MEK5 binding to MEKK2 mutant; actives 0.35% (n = 290,000); in the data active means percent response above about 24%, passing the limit was not always enough
MEKK2wt confirm – raises or lowers MEK5 binding to wildtype human MEKK2, retest | shares compounds with MEKK3 PB1 HTS | bead flow cytometry, Alexa488-MEK5 binding to MEKK2 WT; actives lie on both sides | binding response (% of control), % at 10 µM | actives 2.4% (n = 5,900) | AID 1892; in the data active means binding response below about 16% or above about 210%; inactive means in between
MEKK2mut-MEK5 – signal of MEK5 binding to mutant human MEKK2, retest | AID 1893 | bead flow cytometry, Alexa488-MEK5 binding to MEKK2 mutant | actives 2% (n = 5,900) | shares compounds with MEKK3 PB1 HTS | percent response, % at 10 µM; in the data active means percent response mostly above about 71%, no sharp cut-off; inactive means mostly below about 38%;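 further: higher means compound restores mutant binding toward wildtype level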
MEKK3-MEK5 inh – confirmation of inhibitors of MEK5 binding to human MEKK3; shares compounds with MEKK3 PB1 HTS; bead flow cytometry, Alexa488-MEK5 binding to MEKK3; stronger effect = lower value; binding response (% of control), % at 10 µM; actives 1.8% (n = 5,900); AID 1894;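 active means binding response below 72% of control, or above a set upper limit, though filed actives all read lower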
Large screens that a line does not name were inactive (follow-up assays come after a bar, where shown); [ ] = another dose, or the depositor's remark. Most compounds without a hit are left out; they make up all but 3% or so of the library.

COc1ccc(Cl)cc1NC(=O)COC(=O)c1c(-c2ccccc2)noc1C	none (no result: UCH37 inh, MEKK3 PB1 HTS, MEKK2wt PB1 HTS, MEKK2mut PB1 HTS)
Cc1ccc(NC(=O)CSc2n[nH]c(C)c2[N+](=O)[O-])cc1C	MEKK3 PB1 HTS 131 | MEKK2wt confirm inactive | MEKK2mut-MEK5 inactive | MEKK3-MEK5 inh inactive
NC(=NOC(=O)Cc1cccs1)c1cccc([N+](=O)[O-])c1	none (no result: Apaf1 inhib, MEKK3 PB1 HTS, UBC13 inh, MEKK2wt PB1 HTS, MEKK2mut PB1 HTS)
N#Cc1c(-c2ccccc2F)cc(-c2cccnc2)nc1N	none
O=C(O)COCC(=O)Nc1ccc(Oc2ncnc3cc(Cl)ccc23)nc1	MEKK3 PB1 HTS 48.0[inhibitor] | MEKK2wt confirm inactive | MEKK2mut-MEK5 inactive | MEKK3-MEK5 inh inactive
CC1CCCC(C)N1S(=O)(=O)c1ccc(NC(=O)CCN2C(=O)C3CC=CCC3C2=O)cc1 (centres undefined)	none (no result: MEKK3 PB1 HTS, MEKK2wt PB1 HTS, MEKK2mut PB1 HTS)
Cc1csc(NC(=O)/C=C/c2ccc(C)o2)n1	none
Nc1nc(-c2c[nH]c3ccccc23)cs1	MEKK2wt PB1 HTS -7.0[inhibitor], MEKK2mut PB1 HTS 69 | MEKK2wt confirm inactive | MEKK2mut-MEK5 inactive | MEKK3-MEK5 inh inactive
O=C(CN1C(=O)c2cccc([N+](=O)[O-])c2C1=O)N1CCN(c2ccc(F)cc2)CC1	MEKK3 PB1 HTS 47[inhibitor] (no result: UCH37 inh) | MEKK2wt confirm inactive | MEKK2mut-MEK5 inactive | MEKK3-MEK5 inh inactive
CC(=O)Nc1ccc(S(=O)(=O)NC2=C(N3CCN(Cc4ccccc4)CC3)C(=O)c3ccccc3C2=O)cc1	none (no result: Apaf1 inhib, MEKK3 PB1 HTS, UBC13 inh, MEKK2wt PB1 HTS, MEKK2mut PB1 HTS)
Fc1ccc(-c2nn(-c3ccccc3)cc2CNCc2ccccc2)cc1	MEKK2wt PB1 HTS 160 | MEKK2wt confirm inactive | MEKK2mut-MEK5 inactive | MEKK3-MEK5 inh inactive
Cc1ccc(C2CCN(C(=S)NC(C)C)C2)cc1 (centres undefined)	MEKK3 PB1 HTS 48.0[inhibitor] | MEKK2wt confirm inactive | MEKK2mut-MEK5 inactive | MEKK3-MEK5 inh inactive
Cc1ccc(-n2nc(-c3ccccc3)cc2Nc2ccccc2N)cc1	MEKK3 PB1 HTS 139.0 | MEKK2wt confirm inactive | MEKK2mut-MEK5 inactive | MEKK3-MEK5 inh inactive
COc1cc2c(cc1NC(=O)c1cc(-c3cccnc3)nc3ccc(C)cc13)oc1ccccc12	none
COc1ccc(C(=O)Nc2ccc(NC(=O)c3cccs3)cc2)cc1Cl	MEKK3 PB1 HTS 130.0 | MEKK2wt confirm inactive | MEKK2mut-MEK5 inactive | MEKK3-MEK5 inh inactive
COc1cc(OC)c(C=NNC(=O)Cn2nc([N+](=O)[O-])cc2C)c(OC)c1	none (no result: Apaf1 inhib, MEKK3 PB1 HTS, UBC13 inh, MEKK2wt PB1 HTS, MEKK2mut PB1 HTS)
OCC1(CC2CCCCO2)CCN(Cc2cccc(O)c2)CC1 (centres undefined)	none
C/C(=N\NC(=O)c1ccc(-c2ccccc2)cc1)C1C(=O)c2ccccc2C1=O	MEKK3 PB1 HTS 47.0[inhibitor], MEKK2wt PB1 HTS 47.0[inhibitor] (no result: UCH37 inh) | MEKK2wt confirm inactive | MEKK2mut-MEK5 inactive | MEKK3-MEK5 inh inactive
Cn1c(=O)c(Nc2ccc(Cl)cc2)c2c3c(cccc31)C(=O)c1ccccc1-2	none
CCOC(=O)c1cccc(-n2c(-c3ccc(OC)cc3)nc3nc4ccccc4nc32)c1	MEKK3 PB1 HTS 134.0 (no result: Apaf1 inhib, UBC13 inh) | MEKK2wt confirm inactive | MEKK2mut-MEK5 inactive | MEKK3-MEK5 inh inactive
CCOc1cc(CNc2ccc(O)cc2)cc(Br)c1OCc1ccccc1F	none
CS(=O)(=O)N1CCN(c2ccccc2NC(=O)Cc2ccc(Cl)cc2)CC1	MEKK3 PB1 HTS 2.0[inhibitor], MEKK2wt PB1 HTS 2.0[inhibitor] | MEKK2wt confirm inactive | MEKK2mut-MEK5 inactive | MEKK3-MEK5 inh inactive
Oc1ccc(-n2cnnn2)cc1	MEKK3 PB1 HTS 71.0[inhibitor] | MEKK2wt confirm inactive | MEKK2mut-MEK5 inactive | MEKK3-MEK5 inh inactive
COc1cccc(CN2CCCCC2C(=O)O)c1 (centres undefined)	MEKK3 PB1 HTS 40[inhibitor] | MEKK2wt confirm inactive | MEKK2mut-MEK5 inactive | MEKK3-MEK5 inh inactive
Cc1ccc(C(=O)NNC(=O)CCCN2C(=O)/C(=C/c3ccccc3Cl)SC2=S)cc1	none
